# Results from ChEMBL document CHEMBL1649147, “Antistaphylococcal activity of dihydrophthalazine antifolates, a family of novel antibacterial drugs” (2009).
# Key:
# Staphylococcus aureus [1] = experiment: Antibacterial activity against methicillin-resistant Staphylococcus aureus ATCC 43300 by broth macrodilution method; type: functional; settings: ATCC43300
# [2] = test system: Staphylococcus epidermidis; experiment: Antibacterial activity against coagulase-negative Staphylococcus epidermidis 057 after 10 passages in MBH without antibiotic by agar dilution method; type: functional
# How it was run: (§1)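 After drug-selective serial passage, selected clones were passaged 10 times in antibiotic-free MHB. MICs were then redetermined, and the change is expressed as log2 dilution steps.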
# Staphylococcus aureus [3] = experiment: Antibacterial activity against methicillin-resistant Staphylococcus aureus by agar dilution method; type: functional
# How it was run: (§2)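 Agar dilution on Mueller-Hinton agar per CLSI guidelines. S. aureus ATCC 29213 and E. faecalis ATCC 29212 were run with each set, and test MICs were accepted only when the control strains fell within acceptable ranges.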
# Staphylococcus aureus [4] = experiment: Antibacterial activity against Staphylococcus aureus 505 assessed as change in MIC by agar dilution method after serial passages in presence of antibiotic relative to control; type: functional
# How it was run: (§3)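 Serial passage under drug. Inoculum was ~1 × 10^6 CFU/ml from overnight MHA growth, in 1 ml MHB at 35°C for 24 h. Drug ranged from 4 log2 steps above to 3 log2 steps below the MIC. […] MIC change is given as log2 steps.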
# [5] = test system: coagulase-negative staphylococci; experiment: Antibacterial activity against methicillin-resistant coagulase-negative staphylococci by agar dilution method
# Staphylococcus aureus [6] = experiment: Antibacterial activity against vancomycin-resistant Staphylococcus aureus VRS1 assessed as change in MIC by agar dilution method after serial passages in the absence of antibiotic relative to control; type: functional
# How it was run: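 Clones from the end of drug passage were transferred 10 times in MHB without antibiotic, then retested by agar dilution. MIC change is expressed as log2 dilution steps.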
# Staphylococcus aureus [7] = experiment: Antibacterial activity against Tmp-susceptible coagulase-negative Staphylococcus aureus by agar dilution method; type: functional
# How it was run: (§4)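 MICs by agar dilution on Mueller-Hinton agar following CLSI guidelines. S. aureus ATCC 29213 and E. faecalis ATCC 29212 were run as quality controls with each set, and test-strain MICs were kept only if control MICs fell within acceptable ranges.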
# Staphylococcus aureus [8] = experiment: Antibacterial activity against methicillin-susceptible Staphylococcus aureus ATCC 29213 after 50 passages by agar dilution method; type: functional; settings: ATCC29213
# How it was run: (§5)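 Daily serial passage for up to 50 days at 35°C for 24 h in 1 ml MHB. […] Each transfer used 10 µl from the tube nearest the MIC (1–2 dilutions below) with the same turbidity as the drug-free control. […] MICs were measured by agar dilution, with changes given as log2 steps.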
# [9] = test system: coagulase-negative staphylococci; experiment: Antibacterial activity against Tmp-resistant coagulase-negative staphylococci by agar dilution method
# [10] = test system: Staphylococcus epidermidis; experiment: Antibacterial activity against methicillin-resistant coagulase-negative Staphylococcus epidermidis 074 by broth macrodilution method; type: functional
# [11] = test system: Staphylococcus epidermidis; experiment: Antibacterial activity against methicillin-resistant, vancomycin-intermediate coagulase-negative Staphylococcus epidermidis 225 by agar dilution method; type: functional; how it was run: as §2
# [12] = test system: Staphylococcus epidermidis; experiment: Antibacterial activity against coagulase-negative Staphylococcus epidermidis 051 assessed as change in MIC by agar dilution method after serial passages in the absence of antibiotic relative to control; type: functional; how it was run: as §1
# Staphylococcus aureus [13] = experiment: Antibacterial activity against vancomycin-resistant Staphylococcus aureus VRS1 by broth macrodilution method; type: functional
# How it was run: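 Michigan VRSA strain, one of 12 staphylococci later used in time-kill studies. MIC was determined by broth macrodilution and reported in μg/ml.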
# [14] = test system: Staphylococcus epidermidis; experiment: Antibacterial activity against methicillin-resistant coagulase-negative Staphylococcus epidermidis 345 by broth macrodilution method; type: functional
# Staphylococcus aureus [15] = experiment: Antibacterial activity against methicillin-susceptible Staphylococcus aureus by agar dilution method; type: functional; how it was run: as §2
# [16] = test system: Staphylococcus epidermidis; experiment: Antibacterial activity against coagulase-negative Staphylococcus epidermidis 225 assessed as change in MIC by agar dilution method after serial passages in presence of antibiotic relative to control; type: functional; how it was run: as §3
# [17] = test system: Staphylococcus epidermidis; experiment: Antibacterial activity against methicillin-resistant, Linezolid non-susceptible coagulase-negative Staphylococcus epidermidis 345 by agar dilution method; type: functional
# [18] = test system: coagulase-negative staphylococci; experiment: Antibacterial activity against methicillin-susceptible coagulase-negative staphylococci by agar dilution method
# [19] = test system: Staphylococcus epidermidis; experiment: Antibacterial activity against coagulase-negative Staphylococcus epidermidis 057 by agar dilution method; type: functional
# How it was run: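 Agar dilution MIC determined on Mueller-Hinton agar following CLSI guidelines. S. aureus ATCC 29213 and Enterococcus faecalis ATCC 29212 were run as quality controls with each set, and test MICs were accepted only when the control MICs fell within acceptable ranges. Test organism was a coagulase-negative S. epidermidis strain.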
# [20] = test system: Staphylococcus epidermidis; experiment: Antibacterial activity against coagulase-negative Staphylococcus epidermidis 225 assessed as change in MIC by agar dilution method after serial passages in the absence of antibiotic relative to control; type: functional; how it was run: as §1
# [21] = test system: Staphylococcus epidermidis; experiment: Antibacterial activity against coagulase-negative Staphylococcus epidermidis 197 assessed as change in MIC by agar dilution method after serial passages in presence of antibiotic relative to control; type: functional; how it was run: as §3
# Staphylococcus aureus [22] = experiment: Antibacterial activity against methicillin-resistant Staphylococcus aureus 145 by broth macrodilution method; type: functional
# Staphylococcus aureus [23] = experiment: Antibacterial activity against Staphylococcus aureus 145 assessed as change in MIC by agar dilution method after serial passages in presence of antibiotic relative to control; type: functional; how it was run: as §3
# Staphylococcus aureus [24] = experiment: Antibacterial activity against methicillin-susceptible, vancomycin-intermediate Staphylococcus aureus 505 after 50 passages by agar dilution method; type: functional; how it was run: as §5
# [25] = test system: coagulase-negative staphylococci; experiment: Antibacterial activity against Tmp-susceptible coagulase-negative staphylococci by agar dilution method
# [26] = test system: Staphylococcus epidermidis; experiment: Antibacterial activity against coagulase-negative Staphylococcus epidermidis 057 assessed as change in MIC by agar dilution method after serial passages in the absence of antibiotic relative to control; type: functional; how it was run: as §1
# Staphylococcus aureus [27] = experiment: Antibacterial activity against vancomycin-resistant Staphylococcus aureus VRS1 assessed as change in MIC by agar dilution method after serial passages in presence of antibiotic relative to control; type: functional; how it was run: as §5
# [28] = test system: Staphylococcus epidermidis; experiment: Antibacterial activity against coagulase-negative Staphylococcus epidermidis 345 assessed as change in MIC by agar dilution method after serial passages in presence of antibiotic relative to control; type: functional; how it was run: as §3
# [29] = test system: Staphylococcus epidermidis; experiment: Antibacterial activity against methicillin-resistant coagulase-negative Staphylococcus epidermidis 197 after 50 passages by agar dilution method; type: functional
# How it was run: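 Daily serial passage for up to 50 days at 35°C for 24 h in 1 ml MHB. Each transfer used 10 µl from the tube nearest the MIC (1–2 dilutions below) with the same turbidity as the drug-free control. MICs were measured by agar dilution, with changes given as log2 steps.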
# [30] = test system: Staphylococcus epidermidis; experiment: Antibacterial activity against coagulase-negative Staphylococcus epidermidis 345 by agar dilution method; type: functional; how it was run: as §4
# Staphylococcus aureus [31] = experiment: Antibacterial activity against methicillin-resistant Staphylococcus aureus 507 by broth macrodilution method; type: functional
# [32] = test system: Staphylococcus epidermidis; experiment: Antibacterial activity against coagulase-negative Staphylococcus epidermidis 225 by agar dilution method; type: functional; how it was run: as §4
# [33] = test system: Staphylococcus epidermidis; experiment: Antibacterial activity against coagulase-negative Staphylococcus epidermidis 051 assessed as change in MIC by agar dilution method after serial passages in presence of antibiotic relative to control; type: functional; how it was run: as §3
# Staphylococcus aureus [34] = experiment: Antibacterial activity against Staphylococcus aureus 145 assessed as change in MIC by agar dilution method after serial passages in the absence of antibiotic relative to control; type: functional; how it was run: as §1
smiles,measurement,setting,value
COc1ncc(C2c3ccccc3C=NN2C(=O)/C=C/c2cc(Cc3cnc(N)nc3N)cc(OC)c2OC)cn1 (centres undefined),MIC,Staphylococcus aureus [1],0.03 µg/mL
same,MIC,[2],128 µg/mL
same,MIC50,Staphylococcus aureus [3],0.03 µg/mL
same,MIC90,Staphylococcus aureus [3],0.25 µg/mL
same,fold change (FC),Staphylococcus aureus [4],6
same,MIC50,[5],0.06 µg/mL
same,MIC90,[5],0.5 µg/mL
same,fold change (FC),Staphylococcus aureus [6],-1
same,MIC,Staphylococcus aureus [7],≤ 8 ng/mL
same,MIC,Staphylococcus aureus [8],8 µg/mL
same,MIC50,[9],0.125 µg/mL
same,MIC90,[9],0.5 µg/mL
same,MIC,[10],0.06 µg/mL
same,MIC,[11],0.25 µg/mL
same,fold change (FC),[12],-2
same,MIC,Staphylococcus aureus [13],1 µg/mL
same,MIC,[14],0.06 µg/mL
same,MIC50,Staphylococcus aureus [15],0.03 µg/mL
same,MIC90,Staphylococcus aureus [15],0.25 µg/mL
same,fold change (FC),[16],9
same,MIC,[17],0.125 µg/mL
same,MIC90,[18],0.06 µg/mL
same,MIC,[19],8 µg/mL
same,fold change (FC),[20],-4
same,fold change (FC),[21],5
same,MIC,Staphylococcus aureus [22],0.25 µg/mL
same,fold change (FC),Staphylococcus aureus [23],9
same,MIC,Staphylococcus aureus [24],1 µg/mL
same,MIC50,[25],0.016 µg/mL
same,MIC90,[25],0.03 µg/mL
same,fold change (FC),[26],0
same,fold change (FC),Staphylococcus aureus [27],9
same,fold change (FC),[28],7
same,MIC,[29],1 µg/mL
same,MIC,[30],0.125 µg/mL
same,MIC,Staphylococcus aureus [31],0.06 µg/mL
same,MIC,[32],0.25 µg/mL
same,fold change (FC),[33],8
same,fold change (FC),Staphylococcus aureus [34],-4
